Data as given in ChEMBL document CHEMBL1138064, “Discovery of N-[(3R)-1-azabicyclo[2.2.2]oct-3-yl]furo[2,3-c]pyridine-5-carboxamide, an agonist of the alpha7 nicotinic acetylcholine receptor, for the potential treatment of cognitive deficits in schizophrenia: synthesis and structure--activity relationship” (J Med Chem, 2006).
The source made the active and inactive calls. The rule behind the calls is not given here.

Assays:
[1] = molecular target: Cannabinoid receptor 2 (Homo sapiens) (UniProt P34972); assay: Inhibition of CB2 receptor at 1 uM
[2] = molecular target: L-type calcium channel, verapamil site (Homo sapiens, UniProt O60840+Q01668+Q13698+Q13936); assay: Inhibition of verapamil site of Calcium channel L type at 1 uM; type: protein assay
[3] = Oral bioavailability in rat at 5 mg/kg; type: ADME, organism-based; settings: in vivo
Homo sapiens [4] = species: Homo sapiens; assay: Inhibition of stimulated adenylate cyclase at 1 uM
Homo sapiens [5] = species: Homo sapiens; assay: Inhibition of Small conductance calcium-activated potassium channel at 1 uM
[6] = molecular target: 5-hydroxytryptamine receptor 2C (Homo sapiens) (UniProt P28335); assay: Inhibition of 5HT2C receptor at 1 uM
[7] = molecular target: Neuronal acetylcholine receptor; alpha3/beta4 (Homo sapiens, UniProt P30926+P32297); assay: Inhibition of alpha-3-beta-4 nAChR expressed in SHSY5Y cells by FLIPR assay; type: functional, cell-based, SH-SY5Y
Outline: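 FLIPR cell-based functional assay in SH-SY5Y cells, which carry α3β4-containing ganglion-type nAChRs; tested for agonist and antagonist activity; IC50 in µM.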

[8] = molecular target: Phosphodiesterase 3 (Homo sapiens) (UniProt Q14432+Q13370); assay: Inhibition of PDE3 at 1 uM; type: protein assay
[9] = molecular target: Epidermal growth factor receptor (Homo sapiens) (UniProt P00533); assay: Inhibition of EGFR at 1 uM
[10] = molecular target: C-X-C chemokine receptor type 2 (Homo sapiens) (UniProt P25025); assay: Inhibition of CXCR2 at 1 uM
[11] = Clearance in rat constant infusion model; type: ADME, organism-based; settings: in vivo, iv
Outline: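 Clearance determined in a rat constant infusion model.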

Homo sapiens [12] = species: Homo sapiens; assay: Inhibition of ML1 receptor at 1 uM
Rattus norvegicus = assay: Reversal of amphetamine-induced gating deficit in Sprague-Dawley at 0.3 mg/kg, iv; type: functional, organism-based; set-up: dose 0.3 mg/kg
Outline: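 Anesthetised rats; d-amphetamine 1 mg/kg iv given to disrupt auditory gating recorded in the hippocampal CA3 region (conditioning vs test responses, analogous to human P50). Agonist given iv afterwards; read-out is % gating versus amphetamine-alone. The 10 mg/kg dose was run as a separate experiment. Brain drug levels were measured after the iv doses.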

Homo sapiens [13] = species: Homo sapiens; assay: Inhibition of phospholipase C at 1 uM
[14] = molecular target: Adrenergic receptor alpha-2 (Homo sapiens) (UniProt P08913+P18825+P18089); assay: Inhibition of adrenergic alpha2 receptor at 1 uM; type: protein assay
[15] = molecular target: Mu-type opioid receptor (Homo sapiens) (UniProt P35372); assay: Inhibition of human mu opioid receptor at 1 uM
[16] = molecular target: Sodium-dependent serotonin transporter (Homo sapiens) (UniProt P31645); assay: Inhibition of human 5-HT transporter at 1 uM
MAO-A = MAO-A (Homo sapiens, UniProt P21397); assay: Inhibition of MAO-A at 1 uM
[17] = molecular target: Muscarinic acetylcholine receptor M3 (Homo sapiens) (UniProt P20309); assay: Inhibition of M3 receptor at 1 uM
[18] = molecular target: B2 bradykinin receptor (Homo sapiens) (UniProt P30411); assay: Inhibition of B2 receptor at 1 uM
[19] = molecular target: Neuronal acetylcholine receptor subunit alpha-7 (Rattus norvegicus) (UniProt Q05941); assay: Activity at alpha7 nAChR in Sprague-Dawley rat hippocampal neurons assessed as induction of MLA-inhibited desensitizing inward current at 0.3 uM relative to (-)-nicotine; type: functional, tissue-based; set-up: scale not given: the % may be the effect or the level left; settings: Hippocampus
Outline: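 Rat hippocampal neurons were recorded by whole-cell patch clamp with rapid agonist application. Desensitizing inward currents were measured, and α7 mediation was tested with MLA (10 nM), n = 3.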

[20] = molecular target: 5-hydroxytryptamine receptor 7 (Homo sapiens) (UniProt P34969); assay: Inhibition of 5HT7 receptor at 1 uM
[21] = molecular target: Substance-K receptor (Homo sapiens) (UniProt P21452); assay: Inhibition of NK2 receptor at 1 uM
[22] = molecular target: 5-hydroxytryptamine receptor 2A (Homo sapiens) (UniProt P28223); assay: Inhibition of 5HT2A receptor at 1 uM
[23] = molecular target: Muscarinic acetylcholine receptor M1 (Homo sapiens) (UniProt P11229); assay: Inhibition of M1 receptor at 1 uM
[24] = molecular target: D(4) dopamine receptor (Homo sapiens) (UniProt P21917); assay: Inhibition of D4.4 receptor at 1 uM
[25] = molecular target: Serotonin 3 (5-HT3) receptor; assay: Binding affinity to 5HT3 receptor; type: protein-complex assay, Homo sapiens
[26] = molecular target: Protein kinase C (PKC) (Homo sapiens) (UniProt O94806+P41743+P17252+P05129+Q05655+P05771+Q05513+Q02156+P24723+Q15139+Q04759); assay: Inhibition of PKC at 1 uM; type: protein assay
[27] = molecular target: Endothelin receptor type B (Homo sapiens) (UniProt P24530); assay: Inhibition of human ETB receptor at 1 uM
[28] = molecular target: Sigma non-opioid intracellular receptor 1 (Homo sapiens) (UniProt Q99720); assay: Inhibition of sigma receptor at 1 uM
[29] = Ratio of drug level in brain against plasma in rat by MBUA method after 5 min; type: ADME, organism-based; settings: brain and plasma
[30] = molecular target: Type-2 angiotensin II receptor (Homo sapiens) (UniProt P50052); assay: Inhibition of AT2 receptor at 1 uM
[31] = molecular target: Sodium-dependent dopamine transporter (Homo sapiens) (UniProt Q01959); assay: Inhibition of dopamine uptake at human DA transporter at 1 uM
[32] = molecular target: Vasoactive intestinal polypeptide receptor 1 (Homo sapiens) (UniProt P32241); assay: Inhibition of VIP1 receptor at 1 uM
[33] = molecular target: Vasopressin V1a receptor (Homo sapiens) (UniProt P37288); assay: Inhibition of V1A receptor at 1 uM
[34] = molecular target: Adenosine receptor A1 (Homo sapiens) (UniProt P30542); assay: Inhibition of adenosine A1 receptor at 1 uM
[35] = molecular target: Cathepsin G (Homo sapiens) (UniProt P08311); assay: Inhibition of cathepsin G at 1 uM
[36] = molecular target: Tyrosine 3-monooxygenase (Homo sapiens) (UniProt P07101); assay: Inhibition of tyrosine hydroxylase at 1 uM
Cytochrome P450 2D6 = Cytochrome P450 2D6 (Homo sapiens, UniProt P10635); assay: Inhibition of CYP2D6; type: ADME
[37] = molecular target: Beta-2 adrenergic receptor (Homo sapiens) (UniProt P07550); assay: Inhibition of adrenergic beta-2 receptor at 1 uM
[38] = molecular target: Adrenergic receptor alpha-1 (Homo sapiens) (UniProt P35348+P25100+P35368); assay: Inhibition of adrenergic alpha1 receptor at 1 uM; type: protein assay
[39] = molecular target: Human immunodeficiency virus type 1 protease (Human immunodeficiency virus 1) (UniProt Q72874); assay: Inhibition of HIV1 protease at 1 uM
[40] = molecular target: Platelet-derived growth factor receptor (Homo sapiens) (UniProt P09619+P16234); assay: Inhibition of PDGF receptor at 1 uM; type: protein-complex assay
[41] = molecular target: D(2) dopamine receptor (Homo sapiens) (UniProt P14416); assay: Inhibition of D2 receptor at 1 uM
D(2) dopamine receptor (Homo sapiens), sequence (P14416 whole entry): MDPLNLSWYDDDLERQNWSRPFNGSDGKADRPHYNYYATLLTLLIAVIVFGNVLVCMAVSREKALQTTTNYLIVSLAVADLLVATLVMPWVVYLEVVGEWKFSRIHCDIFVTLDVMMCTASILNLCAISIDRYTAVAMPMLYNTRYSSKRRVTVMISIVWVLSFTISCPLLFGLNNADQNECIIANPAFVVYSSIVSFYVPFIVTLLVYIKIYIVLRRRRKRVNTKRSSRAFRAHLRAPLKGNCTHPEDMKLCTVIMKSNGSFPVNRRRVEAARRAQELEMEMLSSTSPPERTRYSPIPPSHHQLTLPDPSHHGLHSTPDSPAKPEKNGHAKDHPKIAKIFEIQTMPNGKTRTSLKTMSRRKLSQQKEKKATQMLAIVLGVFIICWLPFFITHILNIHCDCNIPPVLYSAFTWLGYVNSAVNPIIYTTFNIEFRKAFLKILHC

Sodium-dependent serotonin transporter (Homo sapiens), sequence (P31645 whole entry, looked up): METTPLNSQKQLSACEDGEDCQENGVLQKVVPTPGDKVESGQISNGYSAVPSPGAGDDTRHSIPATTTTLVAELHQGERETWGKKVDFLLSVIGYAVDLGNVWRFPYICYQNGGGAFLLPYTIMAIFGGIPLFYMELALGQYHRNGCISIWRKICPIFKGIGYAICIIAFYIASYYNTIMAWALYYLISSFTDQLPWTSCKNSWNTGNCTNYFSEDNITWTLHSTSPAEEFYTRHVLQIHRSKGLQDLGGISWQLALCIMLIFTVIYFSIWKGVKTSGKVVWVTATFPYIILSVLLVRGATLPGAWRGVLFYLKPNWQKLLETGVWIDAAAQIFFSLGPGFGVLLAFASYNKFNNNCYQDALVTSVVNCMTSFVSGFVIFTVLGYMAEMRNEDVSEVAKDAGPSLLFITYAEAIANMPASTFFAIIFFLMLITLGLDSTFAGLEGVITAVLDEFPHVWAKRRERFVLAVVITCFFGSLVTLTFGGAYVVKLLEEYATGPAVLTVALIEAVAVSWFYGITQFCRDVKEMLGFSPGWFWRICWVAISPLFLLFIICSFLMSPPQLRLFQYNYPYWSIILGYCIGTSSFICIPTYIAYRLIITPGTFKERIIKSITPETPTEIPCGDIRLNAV
Cathepsin G (Homo sapiens), sequence (P08311 whole entry): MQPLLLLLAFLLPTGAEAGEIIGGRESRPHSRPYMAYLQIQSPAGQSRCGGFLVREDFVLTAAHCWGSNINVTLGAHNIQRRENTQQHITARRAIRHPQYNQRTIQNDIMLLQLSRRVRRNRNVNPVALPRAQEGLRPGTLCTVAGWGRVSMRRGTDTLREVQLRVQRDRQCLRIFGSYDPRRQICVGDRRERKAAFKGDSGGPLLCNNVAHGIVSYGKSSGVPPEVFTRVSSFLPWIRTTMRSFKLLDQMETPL
Sigma non-opioid intracellular receptor 1 (Homo sapiens), sequence (Q99720 whole entry): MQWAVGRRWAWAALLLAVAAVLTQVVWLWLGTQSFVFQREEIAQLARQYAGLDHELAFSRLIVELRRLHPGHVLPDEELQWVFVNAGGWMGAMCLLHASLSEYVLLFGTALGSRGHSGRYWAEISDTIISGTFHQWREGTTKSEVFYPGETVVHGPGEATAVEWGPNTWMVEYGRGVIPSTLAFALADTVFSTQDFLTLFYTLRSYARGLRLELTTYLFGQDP
Vasoactive intestinal polypeptide receptor 1 (Homo sapiens), sequence (P32241 whole entry): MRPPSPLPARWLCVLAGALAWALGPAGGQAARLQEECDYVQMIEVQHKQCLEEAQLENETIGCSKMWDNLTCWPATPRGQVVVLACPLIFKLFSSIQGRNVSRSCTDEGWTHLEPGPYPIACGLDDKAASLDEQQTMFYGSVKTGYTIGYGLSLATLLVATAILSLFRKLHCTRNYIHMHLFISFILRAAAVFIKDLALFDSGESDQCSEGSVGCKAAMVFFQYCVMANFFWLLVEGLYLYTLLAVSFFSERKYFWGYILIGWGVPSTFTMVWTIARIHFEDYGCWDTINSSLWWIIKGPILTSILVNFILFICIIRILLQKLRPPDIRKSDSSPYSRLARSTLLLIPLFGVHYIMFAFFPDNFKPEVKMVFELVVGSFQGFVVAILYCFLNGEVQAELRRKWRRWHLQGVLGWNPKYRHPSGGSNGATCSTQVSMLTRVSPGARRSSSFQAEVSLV
Tyrosine 3-monooxygenase (Homo sapiens), sequence (P07101 whole entry): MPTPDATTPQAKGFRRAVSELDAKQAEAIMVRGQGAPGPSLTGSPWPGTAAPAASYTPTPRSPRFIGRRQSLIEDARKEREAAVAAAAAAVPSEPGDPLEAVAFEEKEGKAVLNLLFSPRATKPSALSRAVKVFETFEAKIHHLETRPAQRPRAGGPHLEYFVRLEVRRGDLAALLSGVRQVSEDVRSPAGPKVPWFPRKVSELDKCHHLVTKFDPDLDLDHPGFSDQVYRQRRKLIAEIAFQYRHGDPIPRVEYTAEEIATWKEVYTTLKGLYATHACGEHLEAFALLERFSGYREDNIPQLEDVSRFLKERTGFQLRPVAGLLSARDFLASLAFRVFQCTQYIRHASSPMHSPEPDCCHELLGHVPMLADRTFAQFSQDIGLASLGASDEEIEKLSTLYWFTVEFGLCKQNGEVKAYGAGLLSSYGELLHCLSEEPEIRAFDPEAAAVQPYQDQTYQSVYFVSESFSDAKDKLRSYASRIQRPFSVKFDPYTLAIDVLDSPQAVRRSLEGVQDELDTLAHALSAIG
Substance-K receptor (Homo sapiens), sequence (P21452 whole entry): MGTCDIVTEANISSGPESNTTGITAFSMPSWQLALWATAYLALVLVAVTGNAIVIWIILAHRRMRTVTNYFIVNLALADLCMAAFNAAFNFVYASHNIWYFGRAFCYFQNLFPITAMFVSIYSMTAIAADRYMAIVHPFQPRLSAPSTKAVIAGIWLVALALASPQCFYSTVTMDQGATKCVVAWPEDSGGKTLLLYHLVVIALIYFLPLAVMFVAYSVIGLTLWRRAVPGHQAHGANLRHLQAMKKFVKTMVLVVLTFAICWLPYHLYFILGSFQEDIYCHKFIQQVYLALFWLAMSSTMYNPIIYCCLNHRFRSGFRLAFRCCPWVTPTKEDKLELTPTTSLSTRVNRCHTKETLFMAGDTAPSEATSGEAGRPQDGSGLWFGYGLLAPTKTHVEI
Epidermal growth factor receptor (Homo sapiens), sequence (P00533 whole entry): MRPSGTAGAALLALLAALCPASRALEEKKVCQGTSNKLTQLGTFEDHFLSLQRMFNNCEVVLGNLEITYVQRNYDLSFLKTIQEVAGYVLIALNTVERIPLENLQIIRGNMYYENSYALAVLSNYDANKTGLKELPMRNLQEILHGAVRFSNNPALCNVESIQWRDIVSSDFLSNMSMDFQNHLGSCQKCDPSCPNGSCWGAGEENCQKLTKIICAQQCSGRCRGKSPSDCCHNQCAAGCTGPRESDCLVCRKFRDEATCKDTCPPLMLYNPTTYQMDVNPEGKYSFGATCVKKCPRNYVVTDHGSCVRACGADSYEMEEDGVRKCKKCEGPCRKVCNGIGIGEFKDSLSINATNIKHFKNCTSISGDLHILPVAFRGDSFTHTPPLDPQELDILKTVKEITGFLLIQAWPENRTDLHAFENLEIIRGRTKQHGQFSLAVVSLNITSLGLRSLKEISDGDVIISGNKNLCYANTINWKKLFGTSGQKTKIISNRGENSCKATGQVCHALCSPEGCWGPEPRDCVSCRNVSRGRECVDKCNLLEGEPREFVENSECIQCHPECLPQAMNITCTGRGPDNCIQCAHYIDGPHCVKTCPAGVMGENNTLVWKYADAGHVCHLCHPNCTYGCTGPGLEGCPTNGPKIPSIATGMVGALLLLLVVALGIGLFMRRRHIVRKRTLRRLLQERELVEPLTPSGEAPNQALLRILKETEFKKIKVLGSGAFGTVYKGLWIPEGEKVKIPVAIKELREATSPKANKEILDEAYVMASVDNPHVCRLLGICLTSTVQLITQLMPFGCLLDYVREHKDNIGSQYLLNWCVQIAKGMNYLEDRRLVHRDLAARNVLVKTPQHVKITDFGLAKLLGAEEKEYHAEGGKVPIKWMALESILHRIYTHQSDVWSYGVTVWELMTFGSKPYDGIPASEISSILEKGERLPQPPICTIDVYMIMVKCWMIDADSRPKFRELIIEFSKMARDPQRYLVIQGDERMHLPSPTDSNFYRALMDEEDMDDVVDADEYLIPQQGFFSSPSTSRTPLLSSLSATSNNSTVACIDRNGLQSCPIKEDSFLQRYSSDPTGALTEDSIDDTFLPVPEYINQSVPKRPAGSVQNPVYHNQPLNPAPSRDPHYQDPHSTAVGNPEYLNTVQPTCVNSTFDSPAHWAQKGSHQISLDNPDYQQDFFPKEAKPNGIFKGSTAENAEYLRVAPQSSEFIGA
Cytochrome P450 2D6, sequence (P10635 whole entry): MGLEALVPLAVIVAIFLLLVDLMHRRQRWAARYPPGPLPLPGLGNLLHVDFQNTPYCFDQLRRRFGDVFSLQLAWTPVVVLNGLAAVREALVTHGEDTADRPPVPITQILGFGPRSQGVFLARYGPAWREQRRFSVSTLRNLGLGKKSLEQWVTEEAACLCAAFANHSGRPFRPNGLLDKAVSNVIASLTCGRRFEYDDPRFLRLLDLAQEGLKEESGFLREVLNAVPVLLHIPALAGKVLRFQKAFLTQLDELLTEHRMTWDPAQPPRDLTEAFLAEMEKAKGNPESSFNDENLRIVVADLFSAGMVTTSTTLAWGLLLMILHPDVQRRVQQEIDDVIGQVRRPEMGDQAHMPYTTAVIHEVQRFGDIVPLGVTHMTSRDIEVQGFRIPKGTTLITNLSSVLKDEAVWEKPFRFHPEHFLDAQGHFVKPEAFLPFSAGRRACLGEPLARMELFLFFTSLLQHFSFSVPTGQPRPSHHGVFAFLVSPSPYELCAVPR
Adenosine receptor A1 (Homo sapiens), sequence (P30542 whole entry): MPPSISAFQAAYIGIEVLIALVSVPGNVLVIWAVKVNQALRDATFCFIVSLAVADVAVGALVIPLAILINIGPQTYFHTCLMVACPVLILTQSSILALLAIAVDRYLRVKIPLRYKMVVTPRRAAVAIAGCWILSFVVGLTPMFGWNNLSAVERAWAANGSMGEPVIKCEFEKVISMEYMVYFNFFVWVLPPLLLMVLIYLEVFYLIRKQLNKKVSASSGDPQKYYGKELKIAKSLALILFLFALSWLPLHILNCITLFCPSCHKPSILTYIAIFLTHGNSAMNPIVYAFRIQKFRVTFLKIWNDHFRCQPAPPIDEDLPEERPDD

O=C(N[C@H]1CN2CCC1CC2)c1cc2ccoc2cn1 [PHA-543613]
inhibition [1]: < 10%
inhibition at 1 µM [2]: < 10%
bioavailability [3]: 65%
inhibition (Homo sapiens [4]): < 10%
inhibition (Homo sapiens [5]): < 10%
inhibition [6]: < 10%
IC50 [7]: > 100 µM
inhibition [8]: < 10%
inhibition [9]: < 10%
inhibition [10]: < 10%
clearance [11]: 50 mL/min/kg
inhibition (Homo sapiens [12]): 11%
Activity (Rattus norvegicus): Active
inhibition (Homo sapiens [13]): < 10%
inhibition [14]: 14%
inhibition [15]: < 10%
inhibition [16]: < 10%
inhibition at 1 µM (MAO-A): < 10%
inhibition [17]: 33%
inhibition [18]: < 10%
Activity [19]: 34%
inhibition [20]: < 10%
inhibition [21]: < 10%
inhibition [22]: < 10%
inhibition [23]: 16%
inhibition [24]: 10%
Ki [25]: 0.511 µM
inhibition [26]: 18%
inhibition [27]: < 10%
inhibition [28]: < 10%
Kp at 5 min [29]: 1.5
inhibition [30]: < 10%
inhibition [31]: < 10%
inhibition [32]: < 10%
inhibition [33]: 14%
inhibition [34]: < 10%
inhibition [35]: 15%
inhibition [36]: < 10%
IC50 (Cytochrome P450 2D6): > 10 µM
inhibition [37]: < 10%
inhibition [38]: < 10%
inhibition [39]: < 10%
inhibition [40]: < 10%
inhibition [41]: < 10%
